GSK3A inh: inhibitors of human GSK-3 alpha kinase; P49840; ADP-Glo luminescence, 60 min; inhibition, % at 10 µM; hit rate 0.1% among 320,000; AID 2650;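 active means more than half of replicates show inhibition above 20%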;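 further: GST-tagged GSK-3 alpha with peptide substrate and 25 µM ATP; 0% = DMSO neutral wells and 100% = GW8510 positive control wells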
MEKK3 PB1 HTS: modulators (inhibitors or enhancers) of MEK5 binding to human MEKK3 PB1 domain; Q99759; bead-based flow cytometry, Alexa488-MEK5 binding to MEKK3; actives lie on both sides; 0 = blocked by unlabeled MEK5, 100 = vehicle; binding response (% of control), % at 10 µM; hit rate 1.4% among 290,000; AID 1529;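 active means binding response more than 3 SD above or below the average of its plate-row segment, actives on both sides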;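 further: Alexa488 bead fluorescence after subtracting the streptavidin-only scavenger bead signal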
MEKK2mut PB1 HTS: signal of MEK5 binding to mutant human MEKK2 PB1 domain | percent response, % at 10 µM | hit rate 0.35% among 290,000 | bead flow cytometry, Alexa488-MEK5 binding to MEKK2 mutant; in the data active means percent response above about 24%, passing the limit was not always enough
MEKK2wt PB1 HTS: raises or lowers MEK5 binding to wildtype human MEKK2 PB1 domain; bead flow cytometry, Alexa488-MEK5 binding to MEKK2 WT; actives lie on both sides; binding response (% of control), % at 10 µM; hit rate 1.1% among 290,000; in the data active means binding response below about 67% or above about 130%
GSK3B inh: human GSK3beta kinase inhibition | P49841 | GST-GSK3beta kinase, ADP-Glo luminescence, 60 min; active compounds read low | activity score (negative = inhibition), % at 10 µM | hit rate 0.038% among 300,000;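 active means more than half of replicate wells score below -50%, meaning over 50% inhibition versus plate controls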;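 further: 0% = median DMSO wells and -100% = median GW8510 positive control wells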
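Assay system: GST-fused GSK3beta enzyme, cell-free / Medium: Tris pH 7.5 buffer with MgCl2, DTT, BSA, heparin / Also added: peptide substrate plus 25 µM ATP (final) / Compound: 10 µM single point / Timing: kinase reaction with compound 60 min at room temperature / Detection: ADP-Glo luminescence / Benchmarks: DMSO neutral wells and GW8510 at 20 µM as positive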
STK33 kinase inh: blocks human STK33 kinase activity; hit rate 0.073% among 320,000; Q9BYT3; purified STK33, MBP phosphorylation, ADP-Glo luminescence; AID 2661; inhibition, % at 10 µM;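 active means inhibition at or above 25%, using the most active replicate where run in duplicate; inactive means inhibition below 25%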
Target sequence (Q9BYT3 whole entry, looked up): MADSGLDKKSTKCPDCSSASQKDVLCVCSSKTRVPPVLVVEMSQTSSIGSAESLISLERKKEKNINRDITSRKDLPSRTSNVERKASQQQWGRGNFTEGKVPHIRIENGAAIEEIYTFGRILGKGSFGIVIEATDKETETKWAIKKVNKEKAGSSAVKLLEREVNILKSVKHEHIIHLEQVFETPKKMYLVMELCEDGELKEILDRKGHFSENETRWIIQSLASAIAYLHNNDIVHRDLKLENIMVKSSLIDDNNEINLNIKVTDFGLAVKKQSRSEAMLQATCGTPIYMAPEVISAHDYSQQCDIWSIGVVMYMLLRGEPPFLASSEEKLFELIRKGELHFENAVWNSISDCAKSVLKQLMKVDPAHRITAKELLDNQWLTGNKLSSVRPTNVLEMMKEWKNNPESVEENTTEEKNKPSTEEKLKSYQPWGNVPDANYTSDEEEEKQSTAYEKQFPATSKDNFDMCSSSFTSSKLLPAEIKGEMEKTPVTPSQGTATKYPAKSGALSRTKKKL
MEKK2wt confirm: raises or lowers MEK5 binding to wildtype human MEKK2, retest; binding response (% of control), % at 10 µM; shares compounds with MEKK3 PB1 HTS; AID 1892; hit rate 2.4% among 5,900; bead flow cytometry, Alexa488-MEK5 binding to MEKK2 WT; actives lie on both sides; in the data active means binding response below about 16% or above about 210%; inactive means in between
MEKK2mut-MEK5: signal of MEK5 binding to mutant human MEKK2, retest. shares compounds with MEKK3 PB1 HTS. bead flow cytometry, Alexa488-MEK5 binding to MEKK2 mutant. percent response, % at 10 µM. hit rate 2% among 5,900. AID 1893; in the data active means percent response mostly above about 71%, no sharp cut-off; inactive means mostly below about 38%;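 further: higher means compound restores mutant binding toward wildtype level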
MEKK3-MEK5 inh: MEKK3-MEK5 PB1 inhibition, single concentration confirmation | shares compounds with MEKK3 PB1 HTS | bead flow cytometry, Alexa488-MEK5 binding to MEKK3; active compounds read low | hit rate 1.8% among 5,900 | binding response (% of control), % at 10 µM;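 active means binding response below 72% of control, or above a set upper limit, though filed actives all read lower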;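 further: 100% = DMSO only wells and 0% = binding blocked by excess unlabeled MEK5; lower values mean stronger disruption of MEK5 binding to MEKK3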
* hit, by the source's call; / = no result shown; [ ] = another dose, or the depositor's remark. A selection: hits, their analogues and other compounds. The true share with any hit is near 2.1%.

SMILES | GSK3A inh | MEKK3 PB1 HTS | MEKK2mut PB1 HTS | MEKK2wt PB1 HTS | GSK3B inh | STK33 kinase inh | MEKK2wt confirm | MEKK2mut-MEK5 | MEKK3-MEK5 inh
O=C(CN1CCC(O)(c2cccc(F)c2)CC1)NCCc1c[nH]c2ccccc12 | -0.5 | 124.0 | 46.0 | 178.0* | 2.0 | -1.0 | 129.0 | 22.0 | 108.0
COC(=O)c1ccc2c(=O)n(CCCCCC(=O)N3CCN(c4ccccc4)CC3)c(=O)[nH]c2c1 | -6.8 | 122.0* | 6.0 | 119.0 | 0.8 | 0.2 | 100.0 | 0.0 | 102.0
COc1ccc(C(=O)N2CCOCC2)cc1Br | 2.0 | 125.0* | 7.0 | 121.0 | -1.0 | -1.0 | 93.0 | -3.0 | 96.0
O=C(CN1N=C(c2ccc(Cl)cc2)CCC1=O)NCc1cccnc1 | -0.6 | 142.0* | 1.0 | 110.0 | 1.1 | -1.4 | 99.0 | -2.0 | 103.0
Nc1ccc(C(=O)O)c(O)c1 | -2.1 | 95.0 | -14.0 | 81.0 | 0.8 | -0.3 | / | / | /
CCOC(=O)c1sc(NC(=O)c2cc3n(n2)C(C(F)(F)F)CC(c2ccccc2)N3)c(C(=O)OCC)c1C (stereo not given) | -0.6 | 81.0*[inhibitor] | -14.0 | 84.0 | 0.2 | -2.3 | 102.0 | -3.0 | 99.0
CC(=O)N=c1c(C#N)cc2c(=O)n3cccc(C)c3nc2n1CCCOC(C)C | -12.1 | 67.0 | -27.0 | 46.0*[inhibitor] | 2.2 | 0.0 | 101.0 | -7.0 | 98.0
NS(=O)(=O)c1ccc(N2CCN(CCOc3ccc(Cl)cc3)CC2)nc1 | -1.4 | 99.0 | -3.0 | 102.0 | -2.7 | 0.0 | / | / | /
CCCCCCCCCCCCCCCC[n+]1ccc(C(N)=O)cc1 | 1.7 | 106.0 | 1.0 | 139.0* | / | 19.5 | 157.0 | 31.0 | 104.0
N#Cc1nc(-c2cccc3ccccc23)oc1NCCN1CCCCC1 | 0.1 | 109.0 | 12.0 | 159.0* | -1.6 | 1.6 | 175.0 | 49.0 | 114.0
C=CC[C@H](CC(=O)NCCO)C(=O)NCCOC(=O)[C@@H](CC=C)CC(=O)OC(C)(C)C | -0.7 | / | / | / | / | -1.4 | / | / | /
COc1cc(Cl)cc2c1Sc1ccccc1/C2=C/CCN(C)C | 14.3 | 81.0 | 19.0 | 167.0* | / | 1.2 | 154.0 | 46.0 | 108.0
CCOC(=O)C1=C(COC(=O)COc2ccc(OCC)cc2)NC(=O)NC1C (stereo not given) | -2.2 | / | / | / | 1.1 | -1.7 | / | / | /
CCN(CC)c1ccc(/C=N/Nc2nc3ccccc3[nH]2)c(O)c1 | -0.7 | 107.0 | 31.0* | 129.0 | -0.3 | 1.2 | 131.0 | 21.0 | 103.0
N#CCCN(CCC#N)C(=S)NC1CC2C=CC1C2 (stereo not given) | 2.7 | 85.0 | -18.0 | 93.0 | 2.9 | 1.5 | / | / | /
COc1ccc(CN(CC(=O)NCC2CCCO2)C(=O)CNS(=O)(=O)c2ccccc2)cc1 (stereo not given) | -1.7 | 102.0 | 1.0 | 99.0 | -2.6 | -0.9 | / | / | /
CC(C)CC1NC(=O)c2ccccc2-n2c1nc1ccccc1c2=O (stereo not given) | -3.2 | / | / | / | / | -1.3 | / | / | /
Cc1onc(-c2ccccc2Cl)c1C(=O)O/N=C(\N)c1ccccc1 | 0.6 | 106.0 | 10.0 | 112.0 | -3.4 | -0.9 | / | / | /
COc1ccc(CCNC(=O)C(=O)NCc2ccccn2)cc1 | -3.6 | 135.0* | 5.0 | 117.0 | 0.9 | 0.3 | 98.0 | -7.0 | 98.0
O=C(NC1=NCCS1)c1cc(-c2cccc(Br)c2)nc2ccccc12 | 0.2 | 148.0* | 11.0 | 115.0 | -8.5 | -0.6 | 110.0 | 7.0 | 100.0
Cc1nc(C)c(-c2ccn(C(=O)NC(C)C)n2)s1 | -0.5 | 102.0 | 0.0 | 97.0 | 1.6 | -0.3 | / | / | /
Cc1cc(OC(=O)c2cccc(C(F)(F)F)c2)c([N+](=O)[O-])c(=O)[nH]1 | -0.5 | 104.0 | 1.0 | 101.0 | -0.1 | 1.8 | / | / | /
CCOC(=O)C1=C(C)N(C)C(C)=C(C(=O)OCC)C1c1ccc(Cl)cc1 | 16.1 | 130.0* | 0.0 | 107.0 | -2.5 | -0.6 | 21.0 | -25.0 | 46.0*
CC(NC(=O)CN(c1ccccc1F)S(C)(=O)=O)c1ccccc1 (stereo not given) | -2.4 | 107.0 | 27.0* | 106.0 | -1.4 | -1.6 | 107.0 | -1.0 | 102.0
C=CCSc1nnc(CNC(=O)c2ccccc2C)n1C(C)C | -0.2 | 140.0* | 4.0 | 121.0 | -0.4 | -0.8 | 101.0 | -3.0 | 96.0
SMILES | GSK3A inh | MEKK3 PB1 HTS | MEKK2mut PB1 HTS | MEKK2wt PB1 HTS | GSK3B inh | STK33 kinase inh | MEKK2wt confirm | MEKK2mut-MEK5 | MEKK3-MEK5 inh
COc1ccc(C(CCN)c2ccc3c(c2)OCO3)cc1 (stereo not given) | -1.9 | 102.0 | 28.0* | 124.0 | -1.8 | -0.4 | 132.0 | 16.0 | 105.0
Cc1cc(NC(=O)c2sc(Nc3cccc(C(F)(F)F)c3)nc2N)no1 | 6.6 | 140.0* | 9.0 | 128.0 | -2.2 | -6.9 | 105.0 | 8.0 | 104.0
CCC(CC)C(=O)Nc1cc(C(=O)OC)ccc1C(=O)OC | -1.1 | 194.0* | 1.0 | 113.0 | -0.1 | 0.6 | 97.0 | -1.0 | 105.0
CC(=O)Nc1cccc(-n2nnc(SCC(=O)c3ccccc3)n2)c1 | -3.6 | 129.0* | 27.0 | 131.0 | 4.4 | -0.3 | 107.0 | -2.0 | 105.0
O=C(CN1CCN(C(=O)c2ccco2)CC1)Nc1ccc(Br)cc1 | 1.3 | 102.0 | 8.0 | 99.0 | 0.7 | -0.7 | / | / | /
Cc1ccc(N(CN2C(=O)NC(C)(C)C2=O)CN2C(=O)NC(C)(C)C2=O)cc1 | / | 2.0*[inhibitor] | -16.0 | 2.0*[inhibitor] | -0.1 | -0.6 | 101.0 | -4.0 | 99.0
CN1CCN(c2ccc(Cl)cc2NC(=O)c2cccc(S(=O)(=O)N(C)C)c2)CC1 | -1.6 | 105.0 | 19.0 | 126.0 | 2.4 | -0.3 | / | / | /
Cc1c(Cl)cccc1NC(=S)NCCc1ccc(C(F)(F)F)cc1 | -2.9 | 102.0 | -1.0 | 106.0 | -2.7 | -1.5 | / | / | /
O=C(CCc1ccccc1)NNC(=S)Nc1ccc(F)cc1 | -1.2 | 70.0*[inhibitor] | -2.0 | 84.0 | 0.9 | -0.9 | 101.0 | -4.0 | 93.0
O=c1/c(=C/c2ccccn2)sc2nc3ccccc3n12 | / | / | / | / | -4.7 | / | / | / | /
O=C(O)c1cc(N/N=C/c2ccc(OCc3ccccc3)cc2)ccc1Cl | -2.9 | 112.0 | 134.0* | 186.0* | 1.1 | -2.0 | 99.0 | 1.0 | 102.0
